Only some compounds are listed: those with a hit (about 1.6% of all), similar ones and a draw of the others.
C8 TRAIL sens: caspase-8 TRAIL sensitization. actives 1% (n = 360,000). AID 624354. NB7+C8 cells + TRAIL, ATPlite viability luminescence. inhibition (viability loss, TRAIL sensitization), % at 10 µM;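 active = compounds causing at least 50% loss of cell viability in the single-dose screen, relative to plate controls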
PPC-1+TRAIL kill: PPC-1 cancer cell killing with TRAIL present; PPC-1 cells + TRAIL, ATPLite viability luminescence; cell killing (% activity), % at 4 µM or 5 µM; actives 0.41% (n = 220,000); AID 1443;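 active = cell killing above 50% in the first pass at 4 µM, then a duplicate retest at 5 µM averaging 50% or more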
FLuc act counter: firefly luciferase counter-screen for stimulation assays | P08659 | ATPlite luciferase biochemical, luminescence, 10 min; 0 = ATP-free wells, 1 = DMSO control | activation factor at 10 µM | 200,000 tested, under 10 active | AID 1027;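 active = luciferase activation factor, scaled between plate controls, of at least 2 with compound at 10 µM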
Target sequence (P08659 whole entry, looked up): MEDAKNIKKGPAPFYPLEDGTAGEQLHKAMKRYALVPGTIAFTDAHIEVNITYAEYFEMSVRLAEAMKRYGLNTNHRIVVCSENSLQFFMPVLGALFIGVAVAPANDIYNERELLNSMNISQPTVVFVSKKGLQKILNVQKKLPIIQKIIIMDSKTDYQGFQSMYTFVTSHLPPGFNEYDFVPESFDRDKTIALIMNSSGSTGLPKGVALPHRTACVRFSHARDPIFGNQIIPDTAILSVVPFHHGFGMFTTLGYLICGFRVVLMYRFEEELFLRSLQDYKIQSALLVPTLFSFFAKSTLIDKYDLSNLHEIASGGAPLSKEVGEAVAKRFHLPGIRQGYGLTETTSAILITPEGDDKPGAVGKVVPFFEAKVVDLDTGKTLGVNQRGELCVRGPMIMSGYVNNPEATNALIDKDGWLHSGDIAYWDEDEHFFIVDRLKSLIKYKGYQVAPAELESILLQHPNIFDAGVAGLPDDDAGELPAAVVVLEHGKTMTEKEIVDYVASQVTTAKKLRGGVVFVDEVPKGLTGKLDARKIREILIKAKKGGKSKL
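Material: Luciferase/luciferin reagent mix; Doses: test compounds dosed from 2 mM stocks in 100% DMSO; Schedule: 10 min incubation after luciferase reagent addition, room temperature; Measured by: luminescence from luciferase reaction; Read-out: luminescence gain marking luciferase activators.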
FLuc inhib CS: counter-screen for luciferase assay inhibitors: firefly luciferase inhibition; P08659; ATPLite firefly luciferase biochemical luminescence, 10 min; inhibition, % at 10 µM; actives 1.5% (n = 200,000); AID 1006;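 active = inhibition above about 50% when tested at 10 µM, limit read from the data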
Platelet DG rel: modulates dense granule release in human platelets; actives 0.22% (n = 300,000); human platelet-rich plasma, SFLLRN dense granule ATP release, luminescence; inhibition, %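 (compounds screened at 7.5 µM in platelet-rich plasma)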;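 active = mean replicate score, as percent of positive control, at or above 50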
Numbers stand for hits; n = inactive; x = no result shown.

SMILES	C8 TRAIL sens	PPC-1+TRAIL kill	FLuc act counter	FLuc inhib CS	Platelet DG rel
O=C1C=C(N2CCN(c3ccccn3)CC2)C(=O)c2c(O)ccc(O)c21	50.3	x	x	x	x
O=C(O)c1cccc(COc2ccc(CO)cc2Cl)c1	66.8	n	n	84.8	n
O=C1C2C3C=CC(C4CC34)C2C(=O)N1/N=C/c1c[nH]c2ccccc12 (stereo not drawn)	n	n	n	78	n
COCCn1c(C)cc(C2=NNC(=Nc3ccc(Cl)cc3Cl)SC2)c1C	n	n	n	n	n
CCOC(=O)c1sc(NC(=O)c2cc(-c3ccccc3C)nc3ccccc23)c(C#N)c1C	61	n	n	n	n
O=C1[C@@H](c2ccccc2)CC[C@@H]2C=CC[C@H]3CCN1[C@@H]32	n	x	x	x	x
COc1ccc(OC)c2sc(N(CCCN(C)C)C(=O)c3ccc(S(=O)(=O)N4CCc5ccccc5C4)cc3)nc12	x	x	x	x	n
c1cnc2nc(-c3ccc4c(c3)OCO4)cn2c1	n	n	n	55	n
Cc1c(Br)cccc1NC(=O)C1(C)CCN1Cc1ccccc1OC(F)F (stereo not drawn)	n	x	x	x	x
Cc1ccc2c(c1)CCO[C@@]21O[C@H](CCO)C[C@H](O)[C@H]1O	n	x	x	x	x
COc1cc2c(cc1OC)-c1cc(Nc3ccc(F)cc3)nc(=O)n1CC2	n	x	x	x	95
CCCc1nc2ccc(C)cn2c1Cc1ccccc1C(F)(F)F	n	x	x	x	x
CCOC(=O)[C@]12CCCC=C1N(CCc1ccc(OC)c(OC)c1)C(=O)[C@H](CC(=O)NCC13CC4CC(CC(C4)C1)C3)C2	n	x	x	x	x
CCOC(=O)[C@]12CCC=C1N(Cc1ccco1)C(=O)[C@H](CC(=O)N1CCN(C(=O)c3ccco3)CC1)C2	n	x	x	x	x
COc1ccc(CN2C(=O)CN(S(C)(=O)=O)CC2(C)C(=O)Nc2c(C)cccc2C)cc1OC (stereo not drawn)	n	x	x	x	x
CCOC(=O)c1sc(NC(=O)Nc2ccc(F)cc2)nc1C	51.2	n	n	59.0	n
C[C@H](NC(=O)c1ncn2c1c(=O)[nH]c1ccc(Br)cc12)c1ccccc1	91	x	x	x	x
O=C(C[C@H]1C(=O)N(C2CCCCC2)C[C@@H]1c1ccccc1)Nc1ccc(Br)cc1	n	x	x	x	x
Cc1ccc(F)c(S(=O)(=O)NC(=O)C2(C)CCN2C(=O)Cc2cc(F)ccc2F)c1 (stereo not drawn)	n	x	x	x	x
Cc1cc(C(=O)Cn2nnc3ccccc3c2=O)c(C)n1Cc1cccs1	58	n	n	80	n
CCCC(=O)N1CCC1(C)C(=O)Nc1cc(OC)ccc1OC (stereo not drawn)	n	x	x	x	x
COC(=O)C[C@H]1C=C[C@H](NS(=O)(=O)c2cn(C)cn2)[C@@H](CO)O1	n	x	x	x	x
CC1(C)Cc2c(sc3nc(NCCN4CCOCC4)n4ncnc4c23)CO1	n	n	n	n	52
COc1ccc2nc(C)c(C(N)=O)cc2c1	n	n	n	n	n
Cc1cccc(CNC(=O)c2sc(=O)n(Cc3c(C)cccc3C)c2C)c1	n	x	x	x	x
SMILES	C8 TRAIL sens	PPC-1+TRAIL kill	FLuc act counter	FLuc inhib CS	Platelet DG rel
COc1cc(/C=C/c2ccc3cccc([N+](=O)[O-])c3n2)ccc1OCC(=O)O	n	n	n	57.5	n
CCCCOC(=O)c1ccc(Nc2ncnc3nc[nH]c23)cc1	n	n	n	n	n
CCCCN1C(=O)C(CC(=O)NC(c2ccccc2)c2ccccc2)CC(C(=O)N2CCCCCC2)=C1C (stereo not drawn)	n	x	x	x	x
Nc1nn(-c2cccc(F)n2)cc1-c1ccccc1	n	n	n	64	n
COc1ccc(-c2cc3nc(C)cc(N)n3n2)cc1	84	81	n	95	94
C#CCNC(=O)C[C@@H]1C[C@@]2(C(=O)OC)CCCCC=C2N(CCCCCCCC)C1=O	n	x	x	x	x
Cc1cc2nc(-c3ccc[nH]c3=O)[nH]c2cc1C	90	x	x	x	52
Cc1ccnc(NC(=O)/C=C/c2cccs2)c1	79.2	67.5	n	92.0	n
N#Cc1c(-c2ccc(Cl)cc2)c(-c2ccc(Cl)cc2)nn(CCOC(=O)CCC(=O)O)c1=O	n	x	x	x	x
Cc1ccc(CC2CC(=O)N(Cc3ccco3)C2=O)cc1 (stereo not drawn)	n	n	n	n	n
O=C1N=C(N2CCOCC2)S/C1=C1\C(=O)N(Cc2ccccc2)c2ccccc21	n	n	n	n	n
CCOc1ccc(-c2cc(C(=O)N/N=C/c3cccnc3)c3ccccc3n2)cc1	73.5	x	x	x	n
O=C(O)c1ccc(NC2=C/C(=N/S(=O)(=O)c3cccs3)c3ccccc3C2=O)cc1	55	x	x	x	x
COc1ccc(/C(N)=N/OC(=O)c2cccc([N+](=O)[O-])c2)cc1	n	n	n	n	n
C[C@@H](NC(=O)[C@@H]1CCCN1C(=O)[C@@H]1CCCN1)c1ccccc1	n	x	x	x	x
Cc1cc(=O)n2nc(N3CCCC(C(=O)NCc4ccc(F)cc4)C3)sc2n1 (stereo not drawn)	n	x	x	x	n
O=C(N/N=C/C(Br)=C\c1ccccc1)c1cccs1	n	n	x	x	n
CC1CCN(c2nc3ccc(C(=O)NCCCN4CCCCC4)cc3s2)CC1	n	x	x	x	n
Cc1nn(-c2ccccc2)c(N)c1-c1ccccc1	n	n	n	73	n
Cc1ccc(-c2noc(CCC(=O)NCC3CCCO3)n2)cc1 (stereo not drawn)	n	n	n	n	n
CC(C)(C)NC(=O)COC(=O)c1ccccc1OCC(=O)Nc1ccc(Br)cc1	n	n	n	64	n
Cc1nn(C)cc1/C=C/C(=O)c1ccccc1	n	n	n	54	n
O=C(Nc1ccc2ccccc2c1)c1ccccc1Cl	n	x	x	x	x
CCCCCCCCOC(=O)c1cc([N+](=O)[O-])c(Sc2ncnc3nc[nH]c23)c([N+](=O)[O-])c1	67	x	x	x	x
COc1ccc(OC)c(NC(=O)NCc2ccc(F)cc2)c1	n	n	n	n	n
SMILES	C8 TRAIL sens	PPC-1+TRAIL kill	FLuc act counter	FLuc inhib CS	Platelet DG rel
O=C1CCCCC1Sc1nnc(-c2ccc3c(c2)OCO3)o1 (stereo not drawn)	53.3	n	n	88.9	n
COc1cccc(CNc2nc3cc(-c4ccccc4CO)sc3c(=O)n2C)c1	n	x	x	x	x
Cc1cc(-c2csc(Nc3ccccn3)n2)ccc1F	n	x	x	x	n
Nc1c(C(=O)Nc2cccc(C(=O)O)c2)sc2nc3c(cc12)CCCC3	82	x	x	x	n
O=C1c2ccccc2C(=O)c2[nH]c(=O)[nH]c21	75.3	x	x	x	n
CCC(C(=O)NC(C)(C)C)N(Cc1ccc(OC)cc1)C(=O)c1snc(C(N)=O)c1N (stereo not drawn)	n	x	x	x	x
Cc1ccc(S(=O)(=O)Nc2ccc(Nc3nccn4c(-c5ccc6ccccc6c5)cnc34)cc2)cc1	n	x	x	x	x
CCn1cc(C(=O)NCc2ccco2)c(=O)c2cc(S(=O)(=O)N3CC(C)CC(C)C3)ccc21 (stereo not drawn)	83	55	n	n	n
Cc1cc(C)c(C)c(S(=O)(=O)N2CCN(c3ncnc4ccccc34)CC2)c1C	55	x	x	x	x
Cc1ccc(NC(=O)c2ccc(COc3ccccc3[N+](=O)[O-])o2)nc1	n	x	x	x	x
CCOc1ccccc1CNC(=O)C1CCN(c2nn3c(=O)cc(C)nc3s2)CC1	n	x	x	x	n
CC(=O)Nc1ccc2nc(-c3cccn3C)[nH]c2c1	n	x	x	x	n

Screens as filed in PubChem BioAssay.
